Experimental data from ChEMBL document CHEMBL2010644, “Evaluation and discovery of novel synthetic chalcone derivatives as anti-inflammatory agents” (J Med Chem, 2011).
pIC50: −log10 of the molar value. Calls of active or inactive are those of the source. No cut-off for these calls is given here.

Experiments:
[1] = test system: RAW264.7; assay: Antiinflammatory activity in mouse RAW264.7 cells assessed as inhibition of LPS-induced TNFalpha production at 10 uM incubated for 2 hrs prior to LPS-challenge measured after 22 hrs by ELISA; assay type: functional, cell-based
Procedure, shortened: (§1)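 RAW264.7 cells grown in DMEM with 10% FBS at 37 °C, 5% CO2, plated at 1.2 × 10^6/plate overnight. Compound pretreatment 2 h (screen at 10 μM; dose-response at 2.5, 5.0, 10 μM), then LPS 0.5 μg/mL for 22 h. Medium TNF-α or IL-6 measured by ELISA, normalized to cell protein, expressed as % of LPS control; IC50 derived from dose series.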

[2] = test system: RAW264.7; assay: Antiinflammatory activity in mouse RAW264.7 cells assessed as inhibition of LPS-induced IL6 production at 10 uM incubated for 2 hrs prior to LPS-challenge measured after 22 hrs by ELISA; assay type: functional, cell-based; procedure, shortened: as §1
[3] = test system: Peritoneal macrophage cell; assay: Antiinflammatory activity in ICR mouse primary peritoneal macrophages assessed as downregulation of LPS-induced COX-2 mRNA expression at 10 uM incubated for 2 hrs prior to LPS-challenge measured after 6 hrs by RT-qPCR analysis; assay type: functional, cell-based
Procedure, shortened: (§2)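 Macrophages pretreated 2 h with compound at 10 μM or vehicle, then LPS 0.5 μg/mL for 6 h. mRNA of TNF-α, IL-6, COX-2, IL-1β and IL-12 quantified by RT-qPCR, normalized to β-actin mRNA and expressed as ratio to DMSO. Mean ± SD of four to seven independent experiments.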

[4] = test system: Peritoneal macrophage cell; assay: Antiinflammatory activity in ICR mouse primary peritoneal macrophages assessed as downregulation of LPS-induced IL-1beta mRNA expression at 10 uM incubated for 2 hrs prior to LPS-challenge measured after 6 hrs by RT-qPCR analysis; assay type: functional, cell-based; procedure, shortened: as §2
[5] = test system: Peritoneal macrophage cell; assay: Antiinflammatory activity in ICR mouse primary peritoneal macrophages assessed as downregulation of LPS-induced IL-12 mRNA expression at 10 uM incubated for 2 hrs prior to LPS-challenge measured after 6 hrs by RT-qPCR analysis; assay type: functional, cell-based; procedure, shortened: as §2
[6] = species: Mus musculus; assay: Inhibition of JNK-induced NfkappaB p65 subunit translocation from cytoplasm to nucleus in LPS-stimulated ICR mouse primary peritoneal macrophages at 10 uM incubated for 2 hrs prior to LPS-challenge measured after 1 hr by fluorescence microscopy
Procedure, shortened: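 Macrophages pretreated with DMSO or 10 μM compound for 2 h, stimulated with LPS 0.5 μg/mL for 1 h. Stained with anti-p65 and Cy3-conjugated secondary antibody, nuclei with DAPI. Imaged at 200× by fluorescence microscopy with red/blue overlay. Five independent experiments.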

[7] = species: Mus musculus; assay: Inhibition of JNK-induced IkappaBalpha degradation in LPS-stimulated ICR mouse primary peritoneal macrophages incubated for 2 hrs prior to LPS-challenge measured after 30 mins by Western blot analysis
Procedure, shortened: (§3)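 Peritoneal macrophages pretreated with DMSO or compound (2.5, 5, 10 or 20 μM) for 2 h, then LPS 0.5 μg/mL for 30 min. Western blot of 40 μg lysate on 10% SDS-PAGE for IκBα (actin loading control) and p-JNK (JNK control); optical density normalized as percent of control. Mean ± SEM, three independent experiments.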

[8] = species: Mus musculus; assay: Inhibition of LPS-induced JNK phosphorylation in ICR mouse primary peritoneal macrophages incubated for 2 hrs prior to LPS-challenge measured after 30 mins by Western blot analysis; procedure, shortened: as §3
[9] = species: Mus musculus; assay: Inhibition of LPS-induced ERK phosphorylation in ICR mouse primary peritoneal macrophages at 10 uM incubated for 2 hrs prior to LPS-challenge measured after 1 hr by Western blot analysis
Procedure, shortened: (§4)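 Cells pretreated 2 h with DMSO or compound (10 μM in the single-concentration set; 2.5, 5.0, 10, 20 μM in the dose series), then LPS 0.5 μg/mL for 1 h. p-ERK, ERK, p-p38 and p38 detected by Western blot with actin loading control; optical density ratio reported. Mean ± SE, three independent experiments.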

[10] = target: T1, MAP kinase p38 (Mus musculus) (UniProt P47811+O08911+Q9WUI1+Q9Z1B7); assay: Inhibition of LPS-induced p38 phosphorylation in ICR mouse primary peritoneal macrophages at 10 uM incubated for 2 hrs prior to LPS-challenge measured after 1 hr by Western blot analysis; procedure, shortened: as §4
[11] = target: T1, MAP kinase p38 (Mus musculus); assay: Inhibition of LPS-induced p38 phosphorylation in ICR mouse primary peritoneal macrophages incubated for 2 hrs prior to LPS-challenge measured after 1 hr by Western blot analysis; procedure, shortened: as §4
[12] = species: Mus musculus; assay: Inhibition of LPS-induced ERK phosphorylation in ICR mouse primary peritoneal macrophages at 20 uM incubated for 2 hrs prior to LPS-challenge measured after 1 hr by Western blot analysis; procedure, shortened: as §4
[13] = target: T1, MAP kinase p38 (Mus musculus); assay: Inhibition of LPS-induced p38 phosphorylation in ICR mouse primary peritoneal macrophages at 20 uM incubated for 2 hrs prior to LPS-challenge measured after 1 hr by Western blot analysis; procedure, shortened: as §4
[14] = test system: Mus musculus; assay: Antiinflammatory activity against LPS-induced inflammation in C57BL/6 mouse assessed as survival at 15 mg/kg, iv administered 15 mins prior to LPS-challenge after 7 days relative to vehicle treated control; assay type: functional
Procedure, shortened: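 Male B6 mice, 18−22 g, acclimatized ≥7 days. Compound at 2 mg/mL in macrogol 15 hydroxystearate solubilizer (5−10% final) with or without MCT (0.5−2% final), 200 μL iv at 15 mg/kg, 15 min before iv LPS 20 mg/kg. Vehicle controls got 10% solubilizer/2% MCT. Survival and body weight recorded every 12 h for 7 days; n = 10 per group.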

[15] = test system: Mus musculus; assay: Toxicity in C57BL/6 mouse assessed as weight loss at 15 mg/kg, iv up to 60 hrs; assay type: organism-based; design: dose 15 mg/kg, route intravenous; settings: in vivo
Procedure, shortened: (§5)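 Male B6 mice (18−22 g) given compound at 15 mg/kg iv (2 mg/mL in macrogol 15 hydroxystearate 5−10% ± MCT 0.5−2%, 200 μL). LPS 20 mg/kg iv followed 15 min later. Vehicle controls received 10% solubilizer/2% MCT. Body weight recorded every 12 h for 7 days; n = 10 per group.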

[16] = test system: Mus musculus; assay: Toxicity in C57BL/6 mouse assessed as weight loss at 15 mg/kg, iv after 60 hrs; assay type: organism-based; design: dose 15 mg/kg, route intravenous; settings: in vivo; procedure, shortened: as §5
[17] = test system: Peritoneal macrophage cell; assay: Antiinflammatory activity in ICR mouse primary peritoneal macrophages assessed as downregulation of high glucose-induced TNFalpha mRNA expression at 10 uM incubated for 2 hrs prior to high glucose-challenge measured after 3 hrs by RT-qPCR analysis; assay type: functional, cell-based
Procedure, shortened: (§6)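 Peritoneal macrophages (1 × 10^6) pretreated with compound (10 μM) or DMSO for 2 h, then high glucose (25 mM) for 3 h. Low-glucose reference cells kept in RPMI-1640 with 5.5 mM glucose. TNF-α, IL-1β, IL-6 and IL-12 mRNA measured by RT-qPCR on whole-cell RNA. Mean ± SEM, three independent experiments run in duplicate.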

[18] = test system: Peritoneal macrophage cell; assay: Antiinflammatory activity in ICR mouse primary peritoneal macrophages assessed as downregulation of high glucose-induced IL1beta mRNA expression at 10 uM incubated for 2 hrs prior to high glucose-challenge measured after 3 hrs by RT-qPCR analysis; assay type: functional, cell-based; procedure, shortened: as §6
[19] = test system: Peritoneal macrophage cell; assay: Antiinflammatory activity in ICR mouse primary peritoneal macrophages assessed as downregulation of high glucose-induced IL12 mRNA expression at 10 uM incubated for 2 hrs prior to high glucose-challenge measured after 3 hrs by RT-qPCR analysis; assay type: functional, cell-based; procedure, shortened: as §6
[20] = test system: Peritoneal macrophage cell; assay: Antiinflammatory activity in ICR mouse primary peritoneal macrophages assessed as downregulation of high glucose-induced IL6 mRNA expression at 10 uM incubated for 2 hrs prior to high glucose-challenge measured after 3 hrs by RT-qPCR analysis; assay type: functional, cell-based; procedure, shortened: as §6
[21] = test system: RAW264.7; assay: Antiinflammatory activity in mouse RAW264.7 cells assessed as inhibition of LPS-induced IL6 production incubated for 2 hrs prior to LPS-challenge measured after 22 hrs by ELISA; assay type: functional, cell-based; procedure, shortened: as §1
[22] = test system: RAW264.7; assay: Antiinflammatory activity in mouse RAW264.7 cells assessed as inhibition of LPS-induced TNFalpha production incubated for 2 hrs prior to LPS-challenge measured after 22 hrs by ELISA; assay type: functional, cell-based; procedure, shortened: as §1
[23] = test system: Peritoneal macrophage cell; assay: Antiinflammatory activity in ICR mouse primary peritoneal macrophages assessed as downregulation of LPS-induced TNF-alpha mRNA expression at 10 uM incubated for 2 hrs prior to LPS-challenge measured after 6 hrs by RT-qPCR analysis; assay type: functional, cell-based; procedure, shortened: as §2
[24] = test system: Peritoneal macrophage cell; assay: Antiinflammatory activity in ICR mouse primary peritoneal macrophages assessed as downregulation of LPS-induced IL-6 mRNA expression at 10 uM incubated for 2 hrs prior to LPS-challenge measured after 6 hrs by RT-qPCR analysis; assay type: functional, cell-based; procedure, shortened: as §2
[25] = test system: RAW264.7; assay: Antiinflammatory activity in mouse RAW264.7 cells assessed as inhibition of LPS-induced TNFalpha production at 10 uM incubated for 2 hrs prior to LPS-challenge measured after 22 hrs by ELISA relative to control; assay type: functional; procedure, shortened: as §1
[26] = test system: RAW264.7; assay: Antiinflammatory activity in mouse RAW264.7 cells assessed as inhibition of LPS-induced IL6 production at 10 uM incubated for 2 hrs prior to LPS-challenge measured after 22 hrs by ELISA relative to control; assay type: functional; procedure, shortened: as §1
[27] = species: Mus musculus; assay: Inhibition of LPS-induced ERK phosphorylation in ICR mouse primary peritoneal macrophages incubated for 2 hrs prior to LPS-challenge measured after 1 hr by Western blot analysis; procedure, shortened: as §4

inhibition [9] | inhibition [10] | pIC50 [21] | SMILES | inhibition [1] | inhibition [2] | Activity [3] | Activity [4] | Activity [5] | Activity [17] | Activity [18] | Activity [19] | Activity [20] | inhibition [21] | pIC50 [22] | inhibition [22] | Activity [23] | Activity [24] | also measured
 |  |  | COc1ccc(C(=O)/C=C/c2cccc(OC)c2OC)cc1 | Active | Active |  |  |  |  |  |  |  |  |  |  |  |  | 
 |  |  | COc1cc(/C=C/C(=O)CC(=O)/C=C/c2ccc(O)c(OC)c2)ccc1O | Active | Active |  |  |  |  |  |  |  |  |  |  |  |  | 
Active | Active | 5.27 | COc1ccc(/C=C/C(=O)c2ccc(OC)c(OC)c2)c(OC)c1 | Active | Active | Active | Active | Active | Active | inactive | Active | Active | Dose-dependent effect | 5.56 | Dose-dependent effect | Active | Active | 
Active | Active | 5.16 | COc1cc(C(=O)/C=C/c2ccc(N(C)C)cc2)cc(OC)c1OC | Active | Active | inactive | inactive | Active | Active | Active | Active | inactive | Dose-dependent effect | 5.54 | Dose-dependent effect | Active | Active | inhibition at 10 µM [25]: 61.2%; inhibition at 10 µM [26]: 73.4%
 |  |  | COc1ccc(C(=O)/C=C/c2ccccc2Cl)cc1OC | Active | Active |  |  |  |  |  |  |  |  |  |  |  |  | 
Active | Active | < 5.00 | COc1ccc(C(=O)/C=C/c2ccc(O)c(OC)c2)cc1 | Active | Active | Active | Active | Active | Active | Active | Active | Active | Dose-dependent effect |  | Dose-dependent effect | Active | Active | 
 |  |  | COc1ccc(/C=C/C(=O)c2cc(OC)c(OC)c(OC)c2)c(OC)c1 | Active | Active |  |  |  |  |  |  |  |  |  |  |  |  | 

SMILES | inhibition [9] | inhibition [10] | pIC50 [21] | inhibition [1] | inhibition [2] | Activity [3] | Activity [4] | Activity [5] | Activity [17] | Activity [18] | Activity [19] | Activity [20] | inhibition [21] | pIC50 [22] | inhibition [22] | Activity [23] | Activity [24] | also measured
COc1ccc(C(=O)/C=C/c2c(F)cccc2F)cc1 | Active | Active | 5.26 |  |  | inactive | Active | Active | Active | Active | Active | Active | Dose-dependent effect | 5.07 | Dose-dependent effect | Active | Active | inhibition [6]: Active; inhibition [7]: Dose-dependent effect; inhibition [8]: Dose-dependent effect; inhibition [11]: Dose-dependent effect; inhibition [12]: Active; inhibition [13]: Active; Activity [14]: 80%; Activity [15]: Toxic; Activity [16]: Non-toxic
COc1ccc(C(=O)/C=C/c2ccccc2Cl)cc1 | Active | Active | 5.09 |  |  | Active | Active | Active | Active | Active | Active | Active | Dose-dependent effect | 5.14 | Dose-dependent effect | Active | Active | inhibition [6]: Active; inhibition [7]: Dose-dependent effect; inhibition [8]: Dose-dependent effect; inhibition [27]: Dose-dependent effect; inhibition [11]: Dose-dependent effect; inhibition [12]: Active; inhibition [13]: Active; Activity [14]: 70%; Activity [15]: Toxic; Activity [16]: Non-toxic
